Data set [1] in a line: Therapeutic index, ratio of IC50 for human MRC5 cells to IC50 for human CCRF-CEM cells. Type of data set: cell-based. The conditions noted are these: MRC5 cells versus CCRF-CEM cells, read-out: Ratio IC50.
The next data set relates to MRC5. In words: Cytotoxicity against human MRC5 cells after 72 hrs by MTT assay. The class given is cell-based. The conditions noted are these: MRC5, 72 h. The method, boiled down:
(§1)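 Cells seeded at 2500–30,000 per well according to cell type and pre-incubated 24 h at 37 °C, 5% CO2. Four-fold dilutions of compounds dissolved in 10% DMSO were added at time zero, in quadruplicate, then incubated 72 h. MTT was added for a further 1–4 h and formazan dissolved in 10% aq SDS (pH 5.5) overnight at 37 °C. OD was read at 540 nm. Survival was taken as % of mean control OD, and IC50 was read from dose-response curves.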
Background: Tetrazolium assays rely on reduction of a dye to a coloured formazan, in cell work by metabolically active cells.

The subject of a further data set is A549. In words: Cytotoxicity against human A549 cells after 72 hrs by MTT assay. Type of data set: functional, cell-based. The conditions noted are these: A549, 72 h. The method, boiled down:
as §1

Data set [2] can be described thus: Therapeutic index, ratio of IC50 for human BJ cells to IC50 for human CCRF-CEM cells. Type of data set: cell-based. The following applies: BJ cells versus CCRF-CEM cells, read-out: Ratio IC50.
Another data set relates to BJ. Briefly: Cytotoxicity against human BJ cells after 72 hrs by MTT assay. The class given is cell-based. The gist of the method:
as §1

The test system of data set [3] is HCT-116. In words: Cytotoxicity against human p53-deficient HCT116 cells after 72 hrs by MTT assay. The class given is functional, cell-based. The following applies: HCT-116, 72 h. The gist of the method:
as §1

Data set [4] is described as follows: Therapeutic index, ratio of IC50 for human BJ cells to IC50 for paclitaxel-resistant human K562 cells. The class given is cell-based. The conditions noted are these: BJ cells versus paclitaxel-resistant K562 cells, read-out: Ratio IC50.
The nature of data set [5]: Therapeutic index, ratio of IC50 for human BJ cells to IC50 for human K562 cells. Type of data set: cell-based. The conditions noted are these: BJ cells versus K562 cells, read-out: Ratio IC50.
Data set [6] has as its system CCRF-CEM. In words: Cytotoxicity against human CCRF-CEM cells after 72 hrs by MTT assay. The class given is functional, cell-based.
The test system of data set [7] is HCT-116. Briefly: Cytotoxicity against human HCT116 cells after 72 hrs by MTT assay. The class given is functional, cell-based. The following applies: HCT-116, 72 h. The method, boiled down: as §1
Data set [8] relates to CCRF-CEM. Briefly: Cytotoxicity against human daunorubicine resistant CEM cells after 72 hrs by MTT assay. Type of data set: functional, cell-based. The method, boiled down: as §1
The subject of data set [9] is K562. Briefly: Cytotoxicity against human K562 cells after 72 hrs by MTT assay. Type of data set: functional, cell-based. The conditions noted are these: K562, 72 h. The method, boiled down: as §1
The test system of data set [10] is K562. In words: Cytotoxicity against human paclitaxel resistant K562 cells after 72 hrs by MTT assay. The conditions noted are these: K562, 72 h. Type of data set: functional, cell-based. The gist of the method: as §1

As usually defined, the IC50 is the concentration that inhibits the measured activity by half. A low value points to higher potency.

On to `CC(C)[C@@H]1CC[C@]2(C(=O)O)CC[C@]3(C)[C@H](CC[C@@H]4[C@@]5(C)CC(Br)C(=O)C(C)(C)[C@@H]5CC[C@]43C)[C@@H]12` (mixture of isomers), for which the selectivity ratio in data set [1], in data set [2], in [4] and in data set [5] was above 10 in each case. Also, the IC50 in the data set on MRC5 amounted to 14.6 µM; in the data set on A549 it was 11.9 µM; in the data set on BJ, 17.8 µM; in the data set on HCT-116 [3], 4.1 µM; with CCRF-CEM [6], 1 µM; in the data set on HCT-116 [7] it was 4.3 µM. Besides, the figures for the IC50 in the data set on CCRF-CEM [8], in the data set on K562 [9] and in the data set on K562 [10] were 11.4 µM, 1.6 µM and 1.7 µM, respectively.

Source of the values: ChEMBL document CHEMBL2034860, “Cytotoxic heterocyclic triterpenoids derived from betulin and betulinic acid” (Bioorg Med Chem, 2012).
